Reference: PubChem BioAssay AID624038 (The Scripps Research Institute Molecular Screening Center, 2012)
Hit rate of the full screen: of about 360,000 compounds, about 1,100 (0.31%) were called active.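 Rule for the calls: active = activation above the run cutoff, the mean activation of all test compounds plus 3 SD (cut at about 18% in these data); inactive = the rest.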 For the sample, actives were picked, then their nearest neighbours and some compounds at random.

target: Muscarinic acetylcholine receptor M5 (Homo sapiens) (UniProt P08912); assay: CHRM5 PAMs potentiating acetylcholine calcium signal – CHO-K1 cells, Fluo-8 calcium fluorescence, primary screen (AID 624038); conditions: CHO-K1 hM5, Fluo-8 calcium, ACh EC20 PAM; at 3 µM; hits give high values; 0% = ACh EC20, 100% = ACh EC100
Summary of the method: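 Test system: CHO-K1 hM5 cells / Doses: single-point, 3 µM nominal / Times: Post-acetylcholine fluorescence recording 140 s / Technique: Fluo-8 calcium fluorescence / Measure: Max/basal fluorescence ratio as % of EC20–EC100 ACh window / Benchmarks: low control EC20 acetylcholine (0%), high control EC100 acetylcholine (100%) / Replicates: one well per compound, no replicates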

Sequence of Muscarinic acetylcholine receptor M5 (Homo sapiens) (P08912 whole entry, looked up): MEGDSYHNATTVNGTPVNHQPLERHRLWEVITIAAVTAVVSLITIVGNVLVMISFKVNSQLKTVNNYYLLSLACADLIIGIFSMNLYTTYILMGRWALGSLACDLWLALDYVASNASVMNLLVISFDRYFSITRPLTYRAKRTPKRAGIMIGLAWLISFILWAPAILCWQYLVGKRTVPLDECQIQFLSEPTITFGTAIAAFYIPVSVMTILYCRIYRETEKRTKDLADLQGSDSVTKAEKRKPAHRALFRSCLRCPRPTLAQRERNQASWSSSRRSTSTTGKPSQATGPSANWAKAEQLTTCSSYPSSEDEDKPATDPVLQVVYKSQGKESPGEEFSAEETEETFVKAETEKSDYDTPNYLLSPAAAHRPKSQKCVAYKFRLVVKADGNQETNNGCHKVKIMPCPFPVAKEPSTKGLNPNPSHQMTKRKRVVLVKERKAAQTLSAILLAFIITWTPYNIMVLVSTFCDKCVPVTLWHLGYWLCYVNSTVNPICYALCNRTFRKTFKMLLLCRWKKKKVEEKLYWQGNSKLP

Compound	activation
Cc1cc(C)cc(NC(=O)N2CCC(NC(=O)c3ccc(F)cc3)CC2)c1	18.7% (active)
O=C(CSc1nc2ncccc2[nH]1)Nc1ccc2c(c1)OCCO2	-2.19% (inactive)
Cc1cccc(C(=O)NC2CCN(CC(=O)Nc3cccc(Cl)c3)CC2)c1	-2.77% (inactive)
CCCC(C)NC(=O)C1CCN(C(=O)C2CC(=O)N(c3ccc(C)cc3)C2)CC1 (configuration not stated)	1.21% (inactive)
CN(Cc1ccccc1)C(=O)C(=O)c1cn(CC(=O)N2CCCC2)c2ccccc12	-2.13% (inactive)
Cc1cccc(N(C(=O)Cc2cccs2)C(C(=O)NC2CCCC2)c2ccsc2)c1 (configuration not stated)	-1.6% (inactive)
CCOC(=O)c1c(NC(=O)c2cccs2)sc(C)c1C	27.8% (active)
COc1ccc(N2CCN(CCCNC(=O)C3CCN(S(=O)(=O)N4CCOCC4)CC3)CC2)cc1	-0.18% (inactive)
Cc1c(C(=O)NCC2CC2)sc(=O)n1Cc1cccc(F)c1	2.84% (inactive)
Oc1c(C(c2cccs2)N2CCN(c3ccc(F)cc3)CC2)sc2ncnn12 (configuration not stated)	-5.38% (inactive)
CCOc1ccc(CCNC(=O)C(CC)n2nc(C)n3c(cc4sccc43)c2=O)cc1OCC (configuration not stated)	-4.37% (inactive)
CN(CC(=O)Nc1c(Cl)cccc1Cl)C(=O)CNC(=O)C1CCCCC1	7.43% (inactive)
COc1ccc(C(=O)NC2CCN(C(=O)Nc3ccc(F)cc3)CC2)cc1	1.29% (inactive)
Cc1cc(N2CCCC2)ccc1NC(=O)COc1ccc(Cl)cc1	-6.11% (inactive)
COc1ccccc1N(C)C(=O)c1cc(S(=O)(=O)N2CCc3ccccc32)cn1C	-2.97% (inactive)
CCOC(=O)c1cnc(-n2nc(C)cc2C)nc1-n1nc(C)cc1C	37.3% (active)
O=C(Nc1cc(S(=O)(=O)N2CCOCC2)ccc1OCC(F)(F)F)c1ccc(N2CCCC2=O)cc1	-1.35% (inactive)
COc1cc(OC)cc(C(=O)NCC(=O)OCC(=O)NC(C)CCc2ccccc2)c1 (configuration not stated)	21.1% (active)
O=C(Cn1[nH]c(=O)c2ccccc2c1=O)Nc1cccc(-c2nnc3n2CCCCC3)c1	22.3% (active)
Cc1ccc2nc3c(cc(C(=O)NCCc4ccccc4)c(=N)n3CC3CCCO3)c(=O)n2c1 (configuration not stated)	2.81% (inactive)
Cc1ccc(-c2cccc([C@H]3[C@@H]4C=CC[C@@H](C)[C@@H]4C(=O)N3Cc3ccccc3)c2)cc1	-3.69% (inactive)
CC(C)CN(C(=O)CSc1nncn1C)C1CCS(=O)(=O)C1 (configuration not stated)	11.7% (inactive)
COC(=O)CN(C(=S)Nc1ccc(Cl)cc1)C1CC(=O)N(c2ccc(OC)cc2)C1=O (configuration not stated)	-18.4% (inactive)

Compound	activation
Cc1c(Cl)cccc1NC(=O)CC1SC(=NCC2CCCO2)NC1=O (configuration not stated)	-3.09% (inactive)
O=C(Nc1ccc(Cl)cn1)Nc1cccs1	29.7% (active)
Cc1ccc2oc(=O)c3cnn(CC(=O)N4CCN(c5ccccn5)CC4)c3c2c1	-15.1% (inactive)
CCCCNC(=O)c1ccccc1NC(=O)C1=C(C)OCCS1	-4.46% (inactive)
O=C(CCN1C(=O)[C@@H]2Cc3ccccc3CN2C1=O)NCCc1ccccc1	-2.71% (inactive)
Cc1cc(C)c(OCCN2CC(C)OC(C)C2)c(Br)c1 (configuration not stated)	23.1% (active)
COCCCNCC(=O)Nc1sc(C)c(C)c1C(=O)OC	12.8% (inactive)
CCN(CC)C(=O)CSc1nnc(CNc2ccc(F)cc2)n1Cc1ccco1	26.3% (active)
Cc1cc(C)nc(SCc2nnc(SCC(=O)Nc3ncc(C)s3)n2Cc2ccco2)n1	-4.62% (inactive)
CCCn1c(O)c(CN2CCCC(C)C2)c(C)c(C#N)c1=O (configuration not stated)	-2.92% (inactive)
CCCCCNC(=O)C1C(=O)Nc2ccccc2C(=O)N1C(C)(C)C (configuration not stated)	7.08% (inactive)
COC(=O)Cc1nc2c(N)nc(N)nc2[nH]c1=O	5.33% (inactive)
CCCC1=Nc2cc(C(=O)NCc3ccco3)ccc2Sc2ccccc21	19.8% (active)
COc1ccc(C(C(=O)NC2CCCCC2)N(C(=O)c2snc(C(N)=O)c2N)c2ccccc2OC)cc1 (configuration not stated)	-2.86% (inactive)
Cc1ccc(S(=O)(=O)N(Cc2ccccc2)c2ccccn2)cc1[N+](=O)[O-]	-10.1% (inactive)
CCCCNC(=O)c1ccccc1NC(=O)c1ccccc1N(C)S(C)(=O)=O	21.6% (active)
CCc1c(C)sc(NC(=O)c2cccs2)c1C(N)=O	-8.58% (inactive)
O=S(=O)(NCCc1ccncc1)c1ccccc1	8.02% (inactive)
Brc1cccc(-c2nnc3n2CCC3)c1	-2.96% (inactive)
CCNC(=S)NNC(=O)C1CCN(Cc2ccccc2)CC1	22.7% (active)
Cc1ccc2[nH]c(=O)c(COC(=O)c3ccccn3)cc2c1	-8.69% (inactive)
COc1ccccc1NC(=O)c1c(Br)cnn1C	0.59% (inactive)
CCCCn1nc(C(=O)OCC(=O)Nc2sccc2C(N)=O)c2ccccc2c1=O	-5.8% (inactive)

Compound	activation
Cc1nn(Cc2ccc(Cl)c(Cl)c2)c(C)c1NC(=O)c1cc(C2CC2)on1	-11.4% (inactive)
CCOC(=O)CNC(=O)/C=C/c1c(Cl)cccc1Cl	20.4% (active)
Cc1ccc(C)c(OCc2cc(C(=O)N3CCN(c4cnccn4)CC3)no2)c1	-8.08% (inactive)
Cc1ccc(OCC(=O)N2CCN(S(=O)(=O)c3ccc(Cl)s3)CC2)cc1C	6.01% (inactive)
CC(C)(C)NC(=O)CN(C(=O)c1ccc(Cl)nc1)c1cccc2ccccc12	22.9% (active)
CCN(CC(=O)Nc1c(F)cccc1F)C(=O)c1ccc(Sc2nncn2C)c([N+](=O)[O-])c1	0.28% (inactive)
CC(C)(C)n1nnnc1C(c1ccc2ncccc2c1)N1CCSCC1 (configuration not stated)	-6.68% (inactive)
Cc1ccc(C(C)(C)C)c(OCCCCN2CCCC2)c1	-4.25% (inactive)
Cc1ccc(C)c(-n2c(SCC(=O)O)nc3sc4c(c3c2=O)CCCC4)c1	20.4% (active)
CCOc1ccc(S(=O)(=O)N2CCCC(C(=O)N3CCC(C(N)=O)CC3)C2)cc1Cl (configuration not stated)	5.31% (inactive)
O=C(NC1=NCCS1)c1ccc(Cl)s1	2.85% (inactive)
CCNc1nc(NCC)nc(N(C)n2cnnc2)n1	1.44% (inactive)
CN1CCC(=NNC(=O)CN(c2cccc(Cl)c2)S(C)(=O)=O)CC1	7.47% (inactive)
O=C(O)c1n[nH]nc1-c1ccccc1	3.89% (inactive)
CC1(C(=O)NS(=O)(=O)c2ccc(Cl)cc2)CCN1C(=O)CC1CCCC1 (configuration not stated)	0.43% (inactive)
O=C(CNc1cccc(S(=O)(=O)N2CCCCC2)c1)Nc1ccccc1F	2.99% (inactive)
COc1ccccc1C(=O)NC(=S)Nc1ccc(N2CCOCC2)cc1	4.29% (inactive)
Cc1ccccc1C(=O)Nc1ccccc1Sc1ccccc1	-14.3% (inactive)
Cc1ccc(NC(=O)Cn2cnc3c(OCc4ccccc4)ncnc32)cc1C	1.1% (inactive)
O=C(CS(=O)(=O)c1ccccc1)Nc1ccc(S(=O)(=O)Nc2ccccn2)cc1	-5.27% (inactive)
CC(NCc1cccs1)C(=O)Nc1cc(Cl)cc(Cl)c1 (configuration not stated)	-6.98% (inactive)
O=C(NCc1ccco1)c1cccc(-c2ccc3nncn3c2)c1	-4.68% (inactive)
COc1ccc(Br)cc1CN1CCN(C(=O)c2cccc(OC)c2OC)CC1	2.23% (inactive)

Compound	activation
O=C(/C=C/c1c(Cl)cccc1Cl)NCc1ccccc1	0.05% (inactive)
O=c1c2cc(-c3ccccc3)sc2nc2n1N=C(c1cccs1)CS2	9.65% (inactive)
CCOC(=O)[C@H]1Nc2ccc(Cl)cc2[C@@H]2[C@H]1C1CC(c3ccccc31)N2C(=O)OCc1ccccc1 (some centres not stated)	-15.8% (inactive)
COc1ccc(OCC(=O)NCCS(=O)(=O)N2CCN(c3ccc(F)cc3)CC2)cc1	5.36% (inactive)
CCOc1ccc(N2C(=O)CC(N(CCc3ccc(OC)c(OC)c3)C(=S)Nc3ccccc3)C2=O)cc1 (configuration not stated)	21.9% (active)
CCOc1ccc(C(=O)NC2CCN(C(=O)Nc3ccccc3OC)CC2)cc1	19.6% (active)
COc1ccc(OC)c(S(=O)(=O)Nc2ccccc2F)c1	-7.66% (inactive)
CC(CCc1ccccc1)NC(=O)COC(=O)c1ccc(F)cc1 (configuration not stated)	-4.05% (inactive)
Cc1c(C(=O)Nc2cccc(-c3nnc4n3CCCCC4)c2)oc2ccccc12	-11.2% (inactive)
O=C(CCN1C(=O)[C@@H]2Cc3ccccc3CN2C1=O)NCc1ccccc1	21.5% (active)
Cc1cccc(Nc2nc(-c3ccccc3)cs2)n1	22.1% (active)
CCNC(=O)CC1C(=O)N(c2ccc(F)cc2)C(=O)N1Cc1cccs1 (configuration not stated)	-0.18% (inactive)
CCCCn1c(N)c(N(CCC(C)C)C(=O)CC2OC(=O)c3ccccc32)c(=O)[nH]c1=O (configuration not stated)	-2.77% (inactive)
COc1cc(C(=O)NC2CCN(C)CC2)ccc1Nc1ncc2c(n1)N(C1CCC(O)CC1)CCC(=O)N2C (configuration not stated)	-2.26% (inactive)
Cc1ccc(C(=O)NC(C)c2ccccc2)cc1Br (configuration not stated)	-0.29% (inactive)
COc1cccc(N(CC(=O)N2CCc3ccccc3C2)S(C)(=O)=O)c1	-6.56% (inactive)
COc1ccccc1-c1n[nH]nc1C1=CC(=O)CC(C)(C)C1	-0.48% (inactive)
COc1cc(OC)c(NC(=O)C2CCCN2C(=O)OCc2ccccc2)cc1Cl (configuration not stated)	2.68% (inactive)
Cn1ncc2c(Nc3cccc4ccccc34)ncnc21	43.5% (active)
CCCCNC(=O)N(O)C1N(/N=C/c2ccccc2O)C(=S)SC1(C)C (configuration not stated)	-0.6% (inactive)
Cc1cccn2c(=O)c3cc(C#N)c(=O)n(CCCN4CCOCC4)c3nc12	-0.36% (inactive)
CC(C)(C)OC(=O)C[C@@H]1C/C=C\C[C@H](CC(=O)N[C@@H](CO)Cc2ccccc2)C(=O)N[C@H](Cc2ccccc2)COC1=O	-0.44% (inactive)
CCC(C(=O)NCc1ccc(OC)cc1)n1nc(C)n2c(cc3occc32)c1=O (configuration not stated)	18.4% (active)
